We go through six compounds from ChEMBL document CHEMBL2062459, “Type 1 Phototherapeutic Agents. 2. Cancer Cell Viability and ESR Studies of Tricyclic Diarylamines” (ACS Med Chem Lett, 2012).

The test system of this assay is U-937. Kind of assay: Cytotoxicity in UV-irradiated human U937 cells exposed to photosensitizer for 2 hrs before irradiation for 20 mins by WST-1 assay. Type of assay: functional, cell-based. The following applies: U-937, light or radiation study. The gist of the method: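 Compounds were made up as 8 mM DMSO stocks and diluted into culture medium so that final DMSO on cells stayed below 0.5%. Cells were tested across a concentration range both in the dark and with light exposure. Values are the average of at least three independent runs.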
(Formazan colour is commonly taken as a measure of viable cells.)
As for `c1ccc(C2c3ccccc3Nc3ccccc32)cc1`, the IC50 turned out to be 170 nM.

For the compound `c1ccc2c(c1)Cc1ccccc1N2` [ACRIDAN], the IC50 amounted to 680 nM. `c1ccc2c(c1)[nH]c1ccccc12` [CARBAZOLE]: the IC50 is 5560 nM. `C1=Cc2ccccc2Nc2ccccc21` [IMINOSTILBENE]: the half-inhibitory concentration (IC50) is 2580 nM. On to `c1ccc2c(c1)Nc1ccccc1S2` [PHENOTHIAZINE], for which the IC50 was found to be 1390 nM. Take `c1ccc2c(c1)Nc1ccccc1O2` [PHENOXAZINE]: the IC50 was found to be 14500 nM.

The term IC50 denotes the midpoint of a concentration-inhibition curve.
